Compound activity as filed in PubChem.
MC4R barr agon – activates human MC4R beta-arrestin recruitment | P32245 | U2OS MC4R beta-arrestin complementation, luminescence; percent of melanotan II response, DMSO zero | activation, % at 8.9 µM | 0.98% of 360,000 active | AID 540308;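 active = activation above a per-plate cutoff, the mean activation of sample wells on that plate plus 3 SD, cut at about 8% in these data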
Target sequence (P32245 whole entry, looked up): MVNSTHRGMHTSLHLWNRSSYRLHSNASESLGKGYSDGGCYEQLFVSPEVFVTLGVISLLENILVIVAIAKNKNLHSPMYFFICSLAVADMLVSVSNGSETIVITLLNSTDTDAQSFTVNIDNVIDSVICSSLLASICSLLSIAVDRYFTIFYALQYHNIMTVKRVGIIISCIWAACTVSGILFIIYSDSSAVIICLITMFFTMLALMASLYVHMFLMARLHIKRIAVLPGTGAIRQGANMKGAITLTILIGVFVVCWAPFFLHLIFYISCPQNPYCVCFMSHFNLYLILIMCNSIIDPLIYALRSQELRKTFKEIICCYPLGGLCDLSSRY
CFTR F508del cor – correctors of CFTR F508del function in bronchial epithelial cells | CFBE cells, YFP halide quenching; stimulated with forskolin plus potentiator P3; % fluorescence drop versus neutral controls | activity (quench increase), % at 7.58 µM | 0.36% of 350,000 active;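 active = mean added fluorescence quench of at least 8% versus neutral control, with both replicates also reaching 8%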;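 also: cells transiently co-express mutant CFTR-F508del with the halide-sensitive YFP; corrector assay measuring rescue of mutant channel to the surface after 24 h compound exposure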
SMARCA2 act – increases SMARCA2 function in MMTV reporter cells. MG213 cells, MMTV-luciferase reporter, dexamethasone, overnight. activation, % at 9.1 µM. AID 652017. 1% of 370,000 active; in the data active = activation above about 7.8%
MC4R antagonist – blocks human MC4R cAMP signaling | P32245 | MC4R-expressing cells, MTII-stimulated cAMP, LANCE TR-FRET | inhibition, % at 6.5 µM | 0.48% of 360,000 active | AID 540295;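 active = inhibition above its plate's cutoff, the mean of tested wells on that plate plus 3 SD, cut at about 29% in these data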
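Assay system: U2OS-MC4R stable cell line; Also added: Melanotan II; Technique: Eu-cAMP/anti-cAMP TR-FRET, emission 671 nm; Times: 30-min compound, 1-h challenge, 1-h detection, room temperature.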
SMARCA2 conf – SMARCA2 activation, confirmation screen; activation, % at 9.1 µM; AID 652260; 30% of 3,500 active; MG213 cells, MMTV-luciferase with dexamethasone, luminescence, overnight; MG213 cells expressing E1A, Rb sequestered; DMSO wells 0%, reference activator 100%; shares compounds with SMARCA2 act;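 active = activation above its plate's cutoff, the mean activation of tested wells plus 3 SD, cut at about 7.9% in these data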
GAL4-VP16 Luc – GAL4-VP16 reporter activation counter-screen; shares compounds with SMARCA2 act; HEK293 GAL4-VP16 pG5luc reporter, luciferase luminescence; scaled: DMSO wells 0%, SAHA wells 100%; activation, % at 9.1 µM; 41% of 3,500 active; AID 686939;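 active = activation above the solvent-only control well mean plus 3 SD, averaged across control plates, cut at about 5.2% in these data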
Of the large screens only hits and unclear results are named; the others gave an inactive call (follow-up assays come after a bar, where shown); ! = a repeat was not active. Sampled rows, rich in hits. Any-hit rate of the full collection: about 2.1%.

Cc1cc(C(=O)CN2CCCCC2)c(C)n1-c1ccc(F)cc1	none (no result: CFTR F508del cor)
COc1ccc(OC2C(=O)N(CCc3ccc(OC)c(OC)c3)C2c2ccc3c(c2)OCO3)cc1 (configuration not stated)	none (no result: CFTR F508del cor)
C/C(N)=C(/C#N)C(=O)CSc1n[nH]c(-c2ccccc2Br)n1	SMARCA2 act 8.6! | SMARCA2 conf inactive | GAL4-VP16 Luc inactive
Oc1ccc(-c2cnc(-c3ccc(O)cc3)nc2)cc1	SMARCA2 act 13 | SMARCA2 conf 12 | GAL4-VP16 Luc 11
COc1ccc2c3c(cccc13)C(=O)N(O)C2=O	SMARCA2 act 9.0 (no result: CFTR F508del cor) | SMARCA2 conf 44 | GAL4-VP16 Luc inactive
Cc1ccc(C(=O)Nc2nc(-c3ccccn3)cs2)cc1S(=O)(=O)N1CCOCC1	none
Fc1ccccc1/C=N/Nc1ncnc2nc[nH]c12	SMARCA2 act 9.6 | SMARCA2 conf 16.6 | GAL4-VP16 Luc 5.8
CCOC(=O)C(Nc1ccc2ccccc2c1)C(=O)OCC	SMARCA2 act 8.3 (no result: CFTR F508del cor) | SMARCA2 conf 7.9 | GAL4-VP16 Luc inactive
Cc1cn([C@H]2C[C@H](O)[C@@H](/C=C/C(=O)NCc3ccco3)O2)c(=O)[nH]c1=O	SMARCA2 act 10.0 (no result: MC4R barr agon, MC4R antagonist) | SMARCA2 conf inactive | GAL4-VP16 Luc inactive
CCOc1ccccc1C1NC(=O)NC(C)=C1C(=O)OC1CCCCC1 (configuration not stated)	none (no result: CFTR F508del cor)
COc1ccccc1-c1nn2c(-c3ccco3)nnc2s1	SMARCA2 act 14.6 | SMARCA2 conf 26.3 | GAL4-VP16 Luc 10.4
Nc1ccc2ccc(N)cc2c1	SMARCA2 act 12.7 (no result: MC4R barr agon, MC4R antagonist) | SMARCA2 conf inactive | GAL4-VP16 Luc inactive
O=C(/C=C/c1ccco1)N1CCc2ccccc21	SMARCA2 act 9.6 | SMARCA2 conf 17 | GAL4-VP16 Luc 10.0
Cc1cc(C)n2c(NC3CCCC3)c(-c3cc4ccccc4o3)nc2n1	SMARCA2 act 8.6 (no result: MC4R barr agon, MC4R antagonist) | SMARCA2 conf 8.0 | GAL4-VP16 Luc 6.7
COC(=O)c1ccc(NC(=O)C2CC3CCC2C3)cc1 (configuration not stated)	none
COc1ccc(C2CC2C(=O)c2ccccn2)cc1 (configuration not stated)	SMARCA2 act 8.6 | SMARCA2 conf inactive | GAL4-VP16 Luc inactive
CCOCCn1c(CN2CCCCC2)nc2c1c(=O)n(C)c(=O)n2C	SMARCA2 act 8.1 | SMARCA2 conf inactive | GAL4-VP16 Luc inactive
CCOc1cccc2cc(-c3nnc(NCc4ccco4)s3)c(=O)oc12	none (no result: CFTR F508del cor)
Cc1cccc(NC(=O)/C=C/c2cccs2)n1	SMARCA2 act 11.6 (no result: CFTR F508del cor) | SMARCA2 conf 8.2 | GAL4-VP16 Luc 7.9
O=C1c2cccc(NCCCNCCO)c2C(=O)c2cccc(NCCCNCCO)c21	CFTR F508del cor 13, SMARCA2 act 28 | SMARCA2 conf inactive | GAL4-VP16 Luc inactive
CCOc1ccc(OCc2cccc(C(=O)N3CCOCC3)c2)cc1	SMARCA2 act 12 (no result: CFTR F508del cor) | SMARCA2 conf inactive | GAL4-VP16 Luc 9.7
COc1ccc(C2=Nn3c(nnc3-c3ccccc3Cl)SC2)cc1OC1CCOC1 (configuration not stated)	SMARCA2 act 11 | SMARCA2 conf 18 | GAL4-VP16 Luc inactive
CCN(C[C@H]1N[C@@](Cc2ccccc2)(C(=O)OC)[C@H]2C(=O)N(Cc3ccccc3)C(=O)[C@@H]12)S(=O)(=O)c1ccc(C)cc1	SMARCA2 act 10 | SMARCA2 conf inactive | GAL4-VP16 Luc inactive
COc1ccc(-c2cc(=O)n(CCC#N)[nH]2)cc1	SMARCA2 act 13 (no result: CFTR F508del cor) | SMARCA2 conf inactive | GAL4-VP16 Luc inactive
CCCNC(=O)N(C)C[C@H]1Oc2cc(C#CCC(C)C)ccc2S(=O)(=O)N([C@H](C)CO)C[C@H]1C	none (no result: MC4R barr agon, SMARCA2 act, MC4R antagonist)
COc1ccc(C2C(C#N)=C(N)OC3=C2C(=O)CC(C)C3)c(OC)c1OC (configuration not stated)	none (no result: CFTR F508del cor)
C[C@H]1CCCCO[C@H](CN(C)Cc2ccncc2)[C@@H](C)CN([C@@H](C)CO)C(=O)c2cc(NS(=O)(=O)c3cn(C)cn3)ccc2O1	none (no result: MC4R barr agon, SMARCA2 act, MC4R antagonist)
NS(=O)(=O)c1ccc(NC(=O)c2cccc3ccccc23)cc1	none
O=C(CSc1nnc(-c2cccs2)o1)c1cccs1	SMARCA2 act 8.0 (no result: CFTR F508del cor) | SMARCA2 conf 11.9 | GAL4-VP16 Luc 7.0
COc1cccc(C(=O)O/N=C(\N)c2ccccn2)c1OC	none
Cc1cc(NC(=O)CCS(=O)(=O)c2nc(-c3ccccc3)cc(C(F)(F)F)n2)no1	SMARCA2 act 9.3 (no result: CFTR F508del cor) | SMARCA2 conf inactive | GAL4-VP16 Luc inactive
CC(C)(C)C1CCC(=NNC(=O)c2cc3c(s2)CCCC3)CC1 (configuration not stated)	none
O=C(Nc1cccc(-c2cnc3ccccc3n2)c1)c1ccccc1	none (no result: CFTR F508del cor)
O=C(Nc1ccc(F)cc1)c1cnc(-c2ccccc2)nc1-c1ccccc1	none (no result: CFTR F508del cor)
C[C@H](CO)N1C[C@H](C)[C@@H](CN(C)Cc2ccncc2)Oc2ncc(C3=CCCCC3)cc2C1=O	none (no result: MC4R barr agon, SMARCA2 act, MC4R antagonist)
O=C(O)[C@H]1[C@H](CO)[C@H]2Cn3c(ccc(C4=CCCCC4)c3=O)[C@H]2N1C(=O)Cc1cccnc1	none (no result: MC4R barr agon, SMARCA2 act, MC4R antagonist)
O=C(Cc1cccnc1)N[C@@H]1CC[C@H](CCn2cc(Cc3ccccc3)nn2)O[C@H]1CO	none (no result: MC4R barr agon, SMARCA2 act, MC4R antagonist)
O=C1NCCCC1C(=O)N/N=C/c1cccc(O)c1 (configuration not stated)	none
O=C(COc1ccccc1)NCC1(N2CCCCC2)CCCCC1	SMARCA2 act 9.6 | SMARCA2 conf inactive | GAL4-VP16 Luc inactive
Clc1ccc(C=Cc2ccccn2)cc1	SMARCA2 act 19.2 | SMARCA2 conf inactive | GAL4-VP16 Luc 8.0
Cc1cccc(-n2[nH]c3c4c(ccc3c2=O)C(=O)c2ccccc2C4=O)c1	SMARCA2 act 8.3 (no result: CFTR F508del cor) | SMARCA2 conf inactive | GAL4-VP16 Luc inactive
O=C(/C=C/c1ccco1)NC(=S)Nc1nc(-c2ccc(Cl)cc2)cs1	none (no result: CFTR F508del cor)
Cc1cccc(NC(=O)CSc2cccc3cccnc23)c1C	none
C[C@@H]1CCCCO[C@@H](CN(C)CC2CC2)[C@H](C)CN([C@H](C)CO)C(=O)c2cc(NC(=O)Cc3ccccc3)ccc2O1	none (no result: MC4R barr agon, SMARCA2 act, MC4R antagonist)
CCS(=O)(=O)c1c([N+](=O)[O-])ncn1C	SMARCA2 act 15 (no result: CFTR F508del cor) | SMARCA2 conf 12 | GAL4-VP16 Luc inactive
COc1ccc(NC(=O)N(C)C[C@@H]2Oc3ccc(NS(=O)(=O)c4c(C)noc4C)cc3CC(=O)N([C@@H](C)CO)C[C@@H]2C)cc1	none (no result: MC4R barr agon, SMARCA2 act, MC4R antagonist)
CCOC(=O)Cn1cc(CN2C(C(=O)OC)CN(Cc3ccc(F)cc3)CCS2(=O)=O)nn1 (configuration not stated)	none (no result: MC4R barr agon, CFTR F508del cor, MC4R antagonist)
N/C(=N\OC(=O)c1ccco1)c1ccccn1	SMARCA2 act 12 | SMARCA2 conf 7.9 | GAL4-VP16 Luc 9.2
